Laboratory results published in ChEMBL document CHEMBL4680130, “Substituted 4-phenylthiazoles: Development of potent and selective A, A and dual A/A adenosine receptor antagonists” (Eur J Med Chem, 2020).

What was measured:
Adenosine receptor A2a [1] = target: Adenosine receptor A2a (Rattus norvegicus, UniProt P30543); experiment: Displacement of [3H]MSX2 from adenosine receptor A2A in rat brain striatum membranes incubated for 30 mins by radioligand competition assay; type: cell membranes, Cell membrane
Adenosine receptor A2a [2] = target: T1, Adenosine receptor A2a (Homo sapiens, UniProt P29274); experiment: Displacement of [3H]MSX2 from human adenosine receptor A2A expressed in HEK293 cell membranes incubated for 30 mins by radioligand competition assay; design: species or system Cell membrane
Adenosine receptor A1 [3] = target: T2, Adenosine receptor A1 (Rattus norvegicus, UniProt P25099); experiment: Displacement of [3H]CCPA from rat adenosine receptor A1 by radioligand competition assay
T2 sequence (P25099 whole entry): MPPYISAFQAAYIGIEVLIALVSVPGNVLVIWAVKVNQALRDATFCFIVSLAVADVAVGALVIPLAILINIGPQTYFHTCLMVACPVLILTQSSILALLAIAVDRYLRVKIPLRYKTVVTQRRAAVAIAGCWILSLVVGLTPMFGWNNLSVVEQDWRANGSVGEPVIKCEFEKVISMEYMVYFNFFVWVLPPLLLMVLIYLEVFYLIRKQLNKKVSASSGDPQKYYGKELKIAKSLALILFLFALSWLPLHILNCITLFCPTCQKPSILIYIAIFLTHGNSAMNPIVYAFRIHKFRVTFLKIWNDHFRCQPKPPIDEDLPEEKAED
Summary of the method: (§1)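 A1 competition binding with [3H]CCPA, 0.5 nM. Membranes: CHO cells expressing human A1, or rat brain cortex. Membranes preincubated 20 min with adenosine deaminase (2 U/mL per mg protein). Incubation 90 min at rt in 50 mM Tris-HCl pH 7.4 with 2.5% final DMSO. Nonspecific binding defined by 10 µM 2-chloroadenosine. GF/B filtration, scintillation counting.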

Adenosine receptor A2b [4] = target: T3, Adenosine receptor A2b (Homo sapiens, UniProt P29275); experiment: Displacement of [3H]PSB-603 from human adenosine receptor A2B expressed in CHO cell membranes incubated for 75 mins by radioligand competition assay; design: species or system Cell membrane
T3 sequence (P29275 whole entry): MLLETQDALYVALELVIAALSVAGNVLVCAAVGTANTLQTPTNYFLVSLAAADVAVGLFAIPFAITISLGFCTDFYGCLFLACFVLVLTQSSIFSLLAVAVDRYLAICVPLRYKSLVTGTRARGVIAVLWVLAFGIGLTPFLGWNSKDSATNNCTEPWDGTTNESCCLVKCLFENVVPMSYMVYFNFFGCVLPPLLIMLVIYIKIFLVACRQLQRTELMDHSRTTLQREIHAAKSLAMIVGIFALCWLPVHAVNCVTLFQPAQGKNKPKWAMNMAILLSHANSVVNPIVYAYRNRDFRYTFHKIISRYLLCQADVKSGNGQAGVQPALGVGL

Adenosine receptor A3 [5] = target: T4, Adenosine receptor A3 (Homo sapiens, UniProt P0DMS8); experiment: Displacement of [3H]PSB-11 from human adenosine receptor A3 expressed in CHO cell membranes incubated for 60 mins by radioligand competition assay; design: species or system Cell membrane
T4 sequence (P0DMS8 whole entry): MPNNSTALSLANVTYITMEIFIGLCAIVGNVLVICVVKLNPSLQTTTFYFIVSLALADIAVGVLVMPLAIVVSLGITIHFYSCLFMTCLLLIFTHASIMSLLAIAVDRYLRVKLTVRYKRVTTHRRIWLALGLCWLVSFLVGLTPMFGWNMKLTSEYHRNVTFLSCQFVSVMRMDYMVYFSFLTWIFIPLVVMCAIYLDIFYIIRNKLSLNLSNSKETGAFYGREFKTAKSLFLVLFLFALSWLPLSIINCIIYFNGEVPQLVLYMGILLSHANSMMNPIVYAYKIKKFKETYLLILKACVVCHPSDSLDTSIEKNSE

Adenosine receptor A1 [6] = target: T5, Adenosine receptor A1 (Homo sapiens, UniProt P30542); experiment: Displacement of [3H]CCPA from human adenosine receptor A1 expressed in CHO cell membranes incubated for 90 mins by radioligand competition assay; design: species or system Cell membrane
T5 sequence (P30542 whole entry): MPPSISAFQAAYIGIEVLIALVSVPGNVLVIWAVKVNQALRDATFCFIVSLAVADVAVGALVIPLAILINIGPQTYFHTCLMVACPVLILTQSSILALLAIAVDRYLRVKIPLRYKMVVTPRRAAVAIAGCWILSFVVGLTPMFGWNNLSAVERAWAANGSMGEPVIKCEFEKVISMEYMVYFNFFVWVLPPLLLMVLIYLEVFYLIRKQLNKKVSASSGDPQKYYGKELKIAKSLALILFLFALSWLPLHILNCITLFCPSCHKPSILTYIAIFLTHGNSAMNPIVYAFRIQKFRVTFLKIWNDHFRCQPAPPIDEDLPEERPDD

Adenosine receptor A1 [7] = target: T2, Adenosine receptor A1; experiment: Displacement of [3H]DPCPX from rat adenosine receptor A1 by radioligand competition assay
Summary of the method: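 Rat brain cortical membranes, [3H]DPCPX 0.4 nM. Nonspecific binding defined by 10 μM DPCPX. Curves run with and without 100 μM GTP. Incubation 90 min at rt in 50 mM Tris-HCl pH 7.4, after 20 min adenosine deaminase preincubation. Filtration, then scintillation counting. GTP shift is the IC50 with GTP divided by the IC50 without GTP.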

Adenosine receptor A1 [8] = target: T2, Adenosine receptor A1; experiment: Displacement of [3H]DPCPX from rat brain cortical membrane A1AR in presence of 100 uM of GTP by scintillation counting analysis; type: cell membranes, Cortex, Cell membrane
Adenosine receptor A1 [9] = target: T2, Adenosine receptor A1; experiment: Displacement of [3H]CCPA from adenosine receptor A1 in rat brain cortex membranes incubated for 90 mins by radioligand competition assay; type: cell membranes, Cell membrane
Adenosine receptor A1 [10] = target: T2, Adenosine receptor A1; experiment: Displacement of [3H]DPCPX from rat brain cortical membrane A1AR in absence of GTP by scintillation counting analysis; type: cell membranes, Cortex, Cell membrane
[11] = target: T6, Adenosine receptor A2b (Homo sapiens) (UniProt P29275); experiment: Displacement of [3H]PSB-603 from human adenosine receptor A2B expressed in CHO cell membranes at 0.1 uM incubated for 75 mins by radioligand competition assay relative to control; conditions: Cell membrane
T6 sequence (whole entry): T3 sequence (P29275 whole entry)
Summary of the method: (§2)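 CHO membranes expressing human or rat A2B, [3H]PSB-603 0.3 nM. Nonspecific binding defined by 10 µM DPCPX. Preincubated 20 min with adenosine deaminase, then 75 min at rt in Tris-HCl pH 7.4 with 2.5% DMSO. Filters washed with ice-cold 50 mM Tris-HCl containing 0.1% BSA; scintillation counting.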

[12] = target: T7, Adenosine receptor A1 (Rattus norvegicus) (UniProt P25099); experiment: Displacement of [3H]CCPA from adenosine receptor A1 in rat brain cortex membranes at 0.1 uM incubated for 90 mins by radioligand competition assay; conditions: Cell membrane, filed as antagonist; summary of the method: as §1
T7 sequence (whole entry): T2 sequence (P25099 whole entry)

[13] = target: Adenosine receptor A2a (Rattus norvegicus) (UniProt P30543); experiment: Displacement of [3H]MSX2 from adenosine receptor A2A in rat brain striatum membranes at 0.1 uM incubated for 30 mins by radioligand competition assay relative to control; conditions: Cell membrane
Summary of the method: (§3)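 A2A binding, [3H]MSX-2 1.0 nM. Membranes: rat brain striatum, or HEK293 cells expressing human A2A. Adenosine deaminase preincubation 20 min, then 30 min at rt in 50 mM Tris-HCl pH 7.4 with 2.5% DMSO. Nonspecific binding defined by 50 µM NECA. GF/B filtration, scintillation counting. Single-concentration percent inhibition, ≥3 experiments in duplicate or triplicate.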

Adenosine receptor A3 [14] = target: T8, Adenosine receptor A3 (Rattus norvegicus, UniProt P28647); experiment: Displacement of [3H]NECA from rat adenosine receptor A3 expressed in CHO cell membranes incubated for 60 mins by radioligand competition assay; design: species or system Cell membrane
T8 sequence (P28647 whole entry): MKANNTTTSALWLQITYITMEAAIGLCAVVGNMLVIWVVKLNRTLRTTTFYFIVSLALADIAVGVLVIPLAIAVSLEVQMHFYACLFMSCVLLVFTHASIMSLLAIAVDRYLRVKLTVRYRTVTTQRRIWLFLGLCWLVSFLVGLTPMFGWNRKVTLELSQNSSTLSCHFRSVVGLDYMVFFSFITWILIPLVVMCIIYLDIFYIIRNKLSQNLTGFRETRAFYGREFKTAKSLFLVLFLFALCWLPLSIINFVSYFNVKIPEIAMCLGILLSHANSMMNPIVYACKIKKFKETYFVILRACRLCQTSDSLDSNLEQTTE

[15] = target: T9, Adenosine receptor A3 (Rattus norvegicus) (UniProt P28647); experiment: Displacement of [3H]NECA from rat adenosine receptor A3 expressed in CHO cell membranes at 0.1 uM incubated for 60 mins by radioligand competition assay relative to control; conditions: Cell membrane
T9 sequence (whole entry): T8 sequence (P28647 whole entry)
Summary of the method: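 CHO membranes expressing rat A3, [3H]NECA 10 nM. Nonspecific binding defined by 100 µM R-PIA. Preincubated 20 min with adenosine deaminase, then 60 min at rt in 50 mM Tris-HCl pH 7.4 with 2.5% DMSO. GF/B filtration, scintillation counting.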

Adenosine receptor A2b [16] = target: T10, Adenosine receptor A2b (Rattus norvegicus, UniProt P29276); experiment: Displacement of [3H]PSB-603 from rat adenosine receptor A2B expressed in CHO cell membranes incubated for 75 mins by radioligand competition assay; design: species or system Cell membrane; summary of the method: as §2
T10 sequence (P29276 whole entry): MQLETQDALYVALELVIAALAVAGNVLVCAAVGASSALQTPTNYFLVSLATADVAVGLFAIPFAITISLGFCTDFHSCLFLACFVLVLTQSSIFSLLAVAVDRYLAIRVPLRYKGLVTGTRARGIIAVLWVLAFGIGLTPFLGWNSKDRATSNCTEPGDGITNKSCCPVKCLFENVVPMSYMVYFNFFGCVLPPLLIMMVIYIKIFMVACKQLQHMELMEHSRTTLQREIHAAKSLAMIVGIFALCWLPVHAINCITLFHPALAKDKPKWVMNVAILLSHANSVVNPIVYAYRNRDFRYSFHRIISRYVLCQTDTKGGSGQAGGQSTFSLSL

Adenosine receptor A2a [17] = target: T1, Adenosine receptor A2a; experiment: Displacement of [3H]MSX2 from human adenosine receptor A2A expressed in HEK293 cell membranes at 0.1 uM incubated for 30 mins by radioligand competition assay relative to control; conditions: Cell membrane, in the assay text read “at 1 uM” for “at 0.1 uM”; summary of the method: as §3
[18] = target: T11, Adenosine receptor A3 (Homo sapiens) (UniProt P0DMS8); experiment: Displacement of [3H]PSB-11 from human adenosine receptor A3 expressed in CHO cell membranes at 0.1 uM incubated for 60 mins by radioligand competition assay; conditions: Cell membrane, dose 1 µM, in the assay text read “1 uM” for “0.1 uM”
T11 sequence (whole entry): T4 sequence (P0DMS8 whole entry)
Summary of the method: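 CHO membranes expressing human A3, [3H]PSB-11 0.5 nM. Nonspecific binding defined by 100 µM R-PIA. Adenosine deaminase preincubation 20 min, then 60 min at rt in 50 mM Tris-HCl pH 7.4 with 2.5% DMSO. Filtered on GF/B, scintillation counted.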

T1 sequence (P29274 whole entry): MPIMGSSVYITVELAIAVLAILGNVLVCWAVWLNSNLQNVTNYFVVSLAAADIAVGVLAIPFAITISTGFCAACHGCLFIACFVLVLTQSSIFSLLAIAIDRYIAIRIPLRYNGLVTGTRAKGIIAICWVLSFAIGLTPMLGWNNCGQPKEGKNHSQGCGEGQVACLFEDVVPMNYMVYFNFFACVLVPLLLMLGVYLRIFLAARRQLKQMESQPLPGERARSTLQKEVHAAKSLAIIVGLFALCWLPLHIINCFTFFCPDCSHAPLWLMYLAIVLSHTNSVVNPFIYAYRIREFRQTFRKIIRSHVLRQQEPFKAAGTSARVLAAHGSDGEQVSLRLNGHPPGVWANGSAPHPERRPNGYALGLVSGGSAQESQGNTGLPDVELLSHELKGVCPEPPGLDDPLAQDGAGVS
Adenosine receptor A2a (Rattus norvegicus, UniProt P30543), sequence (P30543 whole entry): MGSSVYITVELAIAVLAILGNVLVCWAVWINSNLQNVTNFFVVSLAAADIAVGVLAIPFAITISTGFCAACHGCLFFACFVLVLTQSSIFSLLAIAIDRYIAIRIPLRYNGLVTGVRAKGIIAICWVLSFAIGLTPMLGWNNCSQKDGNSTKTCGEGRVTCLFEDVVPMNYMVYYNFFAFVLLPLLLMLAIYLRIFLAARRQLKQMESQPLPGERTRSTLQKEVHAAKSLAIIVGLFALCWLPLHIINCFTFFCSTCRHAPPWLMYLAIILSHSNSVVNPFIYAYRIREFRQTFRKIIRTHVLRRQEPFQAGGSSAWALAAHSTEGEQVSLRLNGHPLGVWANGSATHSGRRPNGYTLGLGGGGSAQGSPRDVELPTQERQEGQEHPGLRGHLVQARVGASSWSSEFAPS
Adenosine receptor A2a (Rattus norvegicus), sequence (P30543 whole entry): as above

Row | SMILES | Ki (Adenosine receptor A2a [1]) [nM] | Ki (Adenosine receptor A2a [2]) [nM] | Ki (Adenosine receptor A1 [3]) [nM] | Ki (Adenosine receptor A2b [4]) [nM] | Ki (Adenosine receptor A3 [5]) [nM] | Ki (Adenosine receptor A1 [6]) [nM] | Ki (Adenosine receptor A1 [7]) [nM] | IC50 (Adenosine receptor A1 [8]) [nM] | Ki (Adenosine receptor A1 [9]) [nM] | IC50 (Adenosine receptor A1 [10]) [nM] | inhibition [11] [%] | inhibition [12] [%] | inhibition [13] [%] | Ki (Adenosine receptor A3 [14]) [nM] | inhibition [15] [%] | Ki (Adenosine receptor A2b [16]) [nM] | inhibition (Adenosine receptor A2a [17]) [%] | inhibition [18] [%]
1 | O=C(Nc1nc(-c2ccccc2)c(C(=O)c2ccc(F)cc2F)s1)c1ccccc1 | > 1000 | 77.7 | 2.79 | > 100 | 67.8 | 55.3 | 2.93 | 3.14 | 2.79 | 3.15 | – | – | – | – | – | – | – | –
2 | O=C(Nc1nc(-c2ccccc2)c(-c2nc3ccccc3c(=O)n2-c2ccc(Cl)cc2)s1)c1ccccc1 | > 1000 | > 1000 | – | > 100 | 83.3 | > 1000 | – | – | > 1000 | – | 12 | 16 | 7 | > 10000 | 22 | – | – | –
3 | COc1ccc(C(=O)Nc2nc(-c3ccccc3)c(C(=O)c3ccc(Cl)cc3)s2)cc1 | > 1000 | > 1000 | – | > 100 | > 1000 | 32.3 | – | – | 1.01 | – | – | – | 12 | > 10000 | – | > 100 | – | –
4 | Cc1ccc(C(=O)c2sc(NC(=O)c3ccco3)nc2-c2ccccc2)cc1 | 1210 | > 1000 | 0.348 | > 100 | 42.2 | 7.57 | 0.0628 | 0.084 | 0.348 | 0.067 | 2 | – | – | – | – | – | – | –
5 | COc1ccc(C(=O)Nc2nc(-c3ccccc3)c(-c3nc4ccccc4c(=O)n3-c3ccc(C)cc3)s2)cc1 | > 1000 | > 1000 | – | > 100 | 27.8 | > 1000 | – | – | > 1000 | – | 2 | 25 | 15 | > 10000 | 15 | – | – | –
6 | COc1ccc(C(=O)Nc2nc(-c3ccccc3)c(C(=O)c3ccc(F)cc3F)s2)cc1 | > 1000 | > 1000 | – | > 100 | > 1000 | > 1000 | – | – | – | – | 0 | 54 | 16 | – | – | – | 14 | 24
7 | O=C(Nc1nc(-c2ccccc2)c(C(=O)c2ccc(Cl)cc2)s1)c1ccccc1 | 1670 | 39.1 | 0.939 | > 100 | 428 | 24.4 | 0.0867 | 0.0981 | 0.939 | 0.0929 | – | – | – | – | – | – | – | –
